Laboratory results: ChEMBL document CHEMBL2016466, “Design, synthesis, and biological evaluation of new diaminoquinazolines as β-catenin/Tcf4 pathway inhibitors” (J Med Chem, 2012)

Tests used:
HCT-116 [1] = experiment: Growth inhibition of human HCT116 cells assessed as viable cells after 3 days using resazurin by […] assay; type: functional, cell-based; conditions: HCT-116, 72 h
Outline: (§1)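 Cells grown in RPMI 1640 + 10% FBS + penicillin/streptomycin, trypsinized and seeded at 2 × 10³ cells/well. Compound added 24 h later as a concentration curve starting at 10 μg/mL with nine further 2-fold dilutions. After 3 days of exposure, viability was read with CellTiter-Blue (resazurin to resorufin). IC50 is the average of three separate experiments.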

SW480 = experiment: Growth inhibition of human SW480 cells assessed as viable cells after 3 days using resazurin by […] assay; type: functional, cell-based; conditions: SW480, 72 h; outline: as §1
TCF4/beta-catenin = TCF4/beta-catenin (Homo sapiens, UniProt P35222+Q9NQB0); experiment: Inhibition of beta-catenin/TCF4 pathway expressed in HCT116 cells containing delta45S mutant after 24 hrs by luciferase reporter gene assay; type: cell-based; conditions: hct-116
TCF4/beta-catenin, sequence (P35222 2-781 limits assumed, stated change not applied): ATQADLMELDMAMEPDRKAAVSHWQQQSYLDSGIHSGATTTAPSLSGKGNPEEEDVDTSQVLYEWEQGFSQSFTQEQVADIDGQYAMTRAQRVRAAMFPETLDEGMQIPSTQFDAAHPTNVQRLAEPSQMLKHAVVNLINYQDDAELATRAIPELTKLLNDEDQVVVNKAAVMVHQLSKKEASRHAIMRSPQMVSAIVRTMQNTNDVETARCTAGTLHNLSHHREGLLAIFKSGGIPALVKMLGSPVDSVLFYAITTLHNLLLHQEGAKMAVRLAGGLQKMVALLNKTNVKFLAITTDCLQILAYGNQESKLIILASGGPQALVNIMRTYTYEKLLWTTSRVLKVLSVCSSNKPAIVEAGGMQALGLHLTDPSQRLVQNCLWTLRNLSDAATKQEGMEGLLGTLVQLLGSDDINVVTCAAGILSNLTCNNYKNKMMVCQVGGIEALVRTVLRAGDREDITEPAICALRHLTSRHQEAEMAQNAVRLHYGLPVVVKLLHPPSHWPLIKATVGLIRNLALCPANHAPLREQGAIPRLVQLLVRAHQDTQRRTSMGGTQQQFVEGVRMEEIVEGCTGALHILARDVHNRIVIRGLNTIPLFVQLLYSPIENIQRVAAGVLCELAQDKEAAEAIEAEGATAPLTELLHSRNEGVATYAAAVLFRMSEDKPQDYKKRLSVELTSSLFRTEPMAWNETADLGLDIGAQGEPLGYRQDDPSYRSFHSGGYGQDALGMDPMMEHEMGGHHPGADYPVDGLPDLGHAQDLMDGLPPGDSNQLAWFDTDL
TCF4/beta-catenin, sequence (Q9NQB0 whole entry, stated change not applied): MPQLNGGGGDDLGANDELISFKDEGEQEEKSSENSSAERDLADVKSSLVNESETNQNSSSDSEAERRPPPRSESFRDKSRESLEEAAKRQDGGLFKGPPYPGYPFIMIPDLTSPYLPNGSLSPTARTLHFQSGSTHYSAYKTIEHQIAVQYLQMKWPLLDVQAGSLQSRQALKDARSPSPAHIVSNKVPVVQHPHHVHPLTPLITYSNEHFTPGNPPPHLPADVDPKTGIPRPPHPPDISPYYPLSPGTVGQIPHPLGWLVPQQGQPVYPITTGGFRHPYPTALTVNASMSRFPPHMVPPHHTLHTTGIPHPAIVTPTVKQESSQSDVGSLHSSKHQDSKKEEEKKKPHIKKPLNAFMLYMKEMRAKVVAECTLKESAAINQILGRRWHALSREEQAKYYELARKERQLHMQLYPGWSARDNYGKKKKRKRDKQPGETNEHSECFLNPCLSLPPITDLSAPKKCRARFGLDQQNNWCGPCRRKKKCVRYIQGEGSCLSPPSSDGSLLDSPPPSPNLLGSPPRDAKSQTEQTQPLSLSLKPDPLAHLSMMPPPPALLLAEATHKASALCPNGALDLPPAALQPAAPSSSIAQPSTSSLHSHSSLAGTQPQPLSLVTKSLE
Outline: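 HCT116 cells at 1 × 10⁴/well, cotransfected with 50 ng TOP-FLASH reporter (Tcf4 binding sites) and 50 ng pTK-β-gal as internal control. At 4 h post-transfection, fresh medium with compound at various concentrations was added. Firefly luciferase was read 24 h after compound addition, normalized to β-galactosidase and expressed as a percentage of control luciferase activity.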

[2] = Solubility of the compound in water; type: physicochemical; conditions: buffer
[3] = Ratio of IC50 for human HCT116 cells to IC50 for […]/TCF4 pathway expressed in HCT116 cells; type: cell-based; conditions: HCT-116
HCT-116 [4] = experiment: Growth inhibition of human HCT116 cells assessed as clonogenic growth after 9 days using crystal violet staining; type: functional, cell-based; conditions: HCT-116, 216 h
Outline: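 HCT116 cells in RPMI 1640 + 10% FBS + penicillin/streptomycin, plated at 300 cells/well in six-well plates 8 h before treatment with or without inhibitor (highest final concentration 1.5 μM). Incubated 9 days, then fixed with 10% acetic acid in methanol, stained with 0.05% crystal violet and colonies counted. IC50 is the average of three separate experiments.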

Structure (SMILES) | IC50 (HCT-116 [1]) | IC50 (SW480) | IC50 (TCF4/beta-catenin) | solubility [2] | IC50 (HCT-116 [4]) | Ratio IC50 [3]
CCNc1nc(NCc2ccc(NC(=O)c3ccc(F)cc3)cc2Cl)c2ccccc2n1 | 1.5 µM | 1.6 µM | – | – | – | –
CCCNc1nc(NCc2ccc(C(=O)Nc3ccc(F)cc3)cc2)c2cc(C)ccc2n1 | 1.2 µM | 1.3 µM | – | soluble | – | –
CNc1nc(NCc2ccc(NC(=O)c3ccc(F)cc3)cc2Cl)c2ccccc2n1 | 2 µM | 2.3 µM | – | – | – | –
CNc1ncc(Br)c(NCc2ccc(NC(=O)c3ccc(F)cc3)cc2)n1 | > 20 µM | > 20 µM | – | – | – | –
Cc1ccc2nc(N(C)C)nc(NCc3ccc(C(=O)NC4CCN(Cc5ccc(F)cc5)CC4)cc3)c2c1 | 0.8 µM | 1.1 µM | 2.5 µM | – | 0.313 µM | –
Cc1ccc2nc(N(C)C)nc(NCc3ccc(C(=O)N4CCC(C(=O)NCc5ccc(F)cc5)CC4)cc3)c2c1 | 5.6 µM | 5.6 µM | – | – | – | –
Cc1ccc2nc(N(C)C)nc(NCc3ccc(C(=O)N[C@H]4C[C@@H]4c4ccccc4)cc3)c2c1 (relative stereo) | 1.3 µM | 2.4 µM | 3 µM | – | – | –
CCCNc1nc(NCc2ccc(C(=O)Nc3ccc(F)cc3)cc2)c2ccccc2n1 | 1.5 µM | 1.6 µM | 3 µM | – | 0.684 µM | –
CN(C)CCCNc1nc(NCc2ccc(NC(=O)c3ccc(F)cc3)cc2)c2ccccc2n1 | 10 µM | 14 µM | – | – | – | –
CNc1nc(NCc2ccc(C(=O)NC3CCN(Cc4ccc(F)cc4)CC3)cc2)c2cc(C)ccc2n1 | 1.2 µM | 1.3 µM | 3 µM | – | – | –
C=CCNc1nc(NCc2ccc(C(=O)NC3CCN(C(=O)c4ccc(F)cc4)CC3)cc2)c2cc(C)ccc2n1 | 6.9 µM | 5.2 µM | – | – | – | –
CN(C)c1nc(NCc2ccc(C(=O)N3CCC(C(=O)NCc4ccc(F)cc4)CC3)cc2)c2ccccc2n1 | 5.7 µM | 5.5 µM | – | – | – | –
CCNc1ncc(C)c(NCc2ccc(NC(=O)c3ccc(F)cc3)cc2)n1 | > 20 µM | > 20 µM | – | – | – | –
CN1CCN(c2nc(NCc3ccc(NC(=O)c4ccc(F)cc4)cc3)c3ccccc3n2)CC1 | 1.8 µM | 2.5 µM | – | – | – | –
Cc1ccc2nc(N3CCNC(C)C3)nc(NCc3ccc(C(=O)NC4CCN(Cc5ccc(F)cc5)CC4)cc3)c2c1 (racemic) | 2 µM | 1 µM | > 5 µM | – | – | –
Cc1ccc2nc(N3CCNC(C)C3)nc(NCc3ccc(C(=O)NCc4ccc(F)cc4)cc3)c2c1 (racemic) | 2.9 µM | 1.4 µM | – | – | – | –

Structure (SMILES) | IC50 (HCT-116 [1]) | IC50 (SW480) | IC50 (TCF4/beta-catenin) | solubility [2] | IC50 (HCT-116 [4]) | Ratio IC50 [3]
CCCCNc1nc(NCc2ccc(C(=O)Nc3ccc(F)cc3)cc2)c2ccccc2n1 | 1.4 µM | 1 µM | 1.5 µM | – | 0.381 µM | –
CCCNc1nc2ccccc2c(NCc2ccc(NC(=O)c3ccc(F)cc3)cc2)c1C#N | > 20 µM | > 20 µM | – | – | – | –
CNc1nc2ccccc2c(NCc2ccc(NC(=O)c3ccc(F)cc3)cc2)c1C#N | > 20 µM | > 20 µM | – | – | – | –
CCNc1nc(NCc2ccc(C(=O)Nc3ccc(F)cc3)cc2)c2ccccc2n1 | 1.9 µM | 2.5 µM | 3.5 µM | – | – | –
CCCNc1nc(NCc2ccc(NC(=O)c3ccc(F)cc3)cc2)c2ccccc2n1 | 1.7 µM | 2 µM | 2.5 µM | – | – | 2
Cc1ccc(S(=O)(=O)Nc2ccc(CNc3nc(N(C)C)nc4ccccc34)cc2)cc1 | 11 µM | 13 µM | – | – | – | –
CCCNc1nc(NCc2ccc(C(=O)Nc3ccc(Cl)nc3)cc2)c2cc(C)ccc2n1 | 1.5 µM | 2.1 µM | 2.5 µM | – | – | –
Cc1ccc(S(=O)(=O)Nc2ccc(CNc3nc(N4CCN(C)CC4)nc4ccccc34)cc2)cc1 | > 20 µM | > 20 µM | – | – | – | –
CCNc1nc(NCc2ccc(NC(=O)c3ccc(F)cc3)cc2)c2ccccc2n1 | 1.4 µM | 2.3 µM | 3 µM | – | – | 2
O=S(=O)(Nc1ccc(CNc2nc(NC3CC3)nc3ccccc23)cc1)c1ccc(F)cc1 | 4.9 µM | 4.1 µM | – | – | – | –
CC1CN(c2nc(NCc3ccc(C(=O)Nc4ccc(F)cc4)cc3)c3ccccc3n2)CCN1 (racemic) | 2.8 µM | 3.2 µM | > 5 µM | – | – | –
Cc1ccc2nc(N(C)C)nc(NCc3ccc(C(=O)Nc4ccc(Cl)nc4)cc3)c2c1 | 1.3 µM | 1.1 µM | 2.5 µM | – | – | –
CCCNc1nc(NCc2ccc(C(=O)NC3CCN(C(=O)c4ccc(F)cc4)CC3)cc2)c2cc(C)ccc2n1 | 6.8 µM | 5.5 µM | – | – | – | –
Cc1ccc2nc(N(C)C)nc(NCc3ccc(C(=O)NCCc4ccc(F)cc4)cc3)c2c1 | 0.6 µM | 1.4 µM | 1.5 µM | – | 0.264 µM | –
C=CCNc1nc(NCc2ccc(C(=O)Nc3ccc(F)cc3)cc2)c2ccccc2n1 | 14 µM | 11 µM | – | – | – | –

More lines, main results first:

IC50 (HCT-116 [1]) | IC50 (SW480) | IC50 (TCF4/beta-catenin) | solubility [2] | IC50 (HCT-116 [4]) | Structure (SMILES) | Ratio IC50 [3]
> 20 µM | > 20 µM | – | – | – | CN1CCN(c2nc(NCc3ccc(NC(=O)c4ccncc4)cc3)c3ccccc3n2)CC1 | –
1.1 µM | 1.5 µM | 1 µM | – | – | CNc1nc(NCc2ccc(C(=O)NCCc3ccc(F)cc3)cc2)c2cc(C)ccc2n1 | –
1.6 µM | 1.1 µM | 3 µM | – | – | CCCNc1nc(NCc2ccc(C(=O)NC3CCN(Cc4ccc(F)cc4)CC3)cc2)c2cc(C)ccc2n1 | –
2.7 µM | 2.6 µM | – | – | – | O=C(Nc1ccc(F)cc1)c1ccc(CNc2nc(NC3CC3)nc3ccccc23)cc1 | –
15 µM | 11 µM | – | – | – | CN(C)c1nc(NCc2ccc(NC(=O)c3ccncc3)cc2)c2ccccc2n1 | –
> 20 µM | > 20 µM | – | – | – | CN(C)CCCNc1nc(NCc2ccc(NC(=O)c3ccc(CN4CCN(C)CC4)cc3)cc2)c2ccccc2n1 | –
1.6 µM | 2 µM | 3.5 µM | – | – | CNc1nc(NCc2ccc(NC(=O)c3ccc(F)cc3)cc2)c2ccccc2n1 | 2
13 µM | 10 µM | – | – | – | C=CCNc1nc(NCc2ccc(C(=O)Nc3ccc(F)cc3)cc2)c2cc(C)ccc2n1 | –
0.9 µM | 1.1 µM | 2 µM | – | 0.298 µM | Cc1ccc2nc(N(C)C)nc(NCc3ccc(C(=O)NCc4ccc(F)cc4)cc3)c2c1 | –
> 20 µM | > 20 µM | – | – | – | CNc1nc(NCc2ccc(NC(=O)c3ccncc3)cc2)c2ccccc2n1 | –
1.9 µM | 2.6 µM | 3 µM | – | – | CN(C)c1nc(NCc2ccc(C(=O)Nc3ccc(F)cc3)cc2)c2ccccc2n1 | –
1.6 µM | 1.6 µM | 2 µM | – | – | CCCNc1nc(NCc2ccc(C(=O)NCCc3ccc(F)cc3)cc2)c2cc(C)ccc2n1 | –
4.4 µM | 2.2 µM | – | – | – | CCCNc1nc(NCc2ccc(C(=O)NCc3ccc(F)cc3)cc2)c2cc(C)ccc2n1 | –
5.5 µM | 5.7 µM | – | – | – | CCCNc1nc(NCc2ccc(C(=O)N3CCC(C(=O)NCc4ccc(F)cc4)CC3)cc2)c2ccccc2n1 | –
5.3 µM | 4.8 µM | – | – | – | CNc1nc(NCc2ccc(NS(=O)(=O)c3ccc(F)cc3)cc2)c2ccccc2n1 | –
10 µM | 11 µM | – | – | – | CNc1nc(NCc2ccc(NC(=O)c3ccc(CN4CCN(C)CC4)cc3)cc2)c2ccccc2n1 | –
4.6 µM | 5.2 µM | – | – | – | CCCNc1nc(NCc2ccc(C(=O)N3CCC(C(=O)NCc4ccc(F)cc4)CC3)cc2)c2cc(C)ccc2n1 | –
5.8 µM | 4.9 µM | – | – | – | CNc1nc(NCc2ccc(NS(=O)(=O)c3ccc(C)cc3)cc2)c2ccccc2n1 | –
1.3 µM | 2.2 µM | – | – | – | CN(C)c1nc(NCc2ccc(NC(=O)c3ccc(F)cc3)cc2)c2ccccc2n1 | –
2.9 µM | 4.1 µM | – | – | – | CNc1nc(NCc2ccc(C(=O)Nc3ccc(F)cc3)cc2)c2ccccc2n1 | –
> 20 µM | > 20 µM | – | – | – | CNc1ncc(C)c(NCc2ccc(NC(=O)c3ccc(F)cc3)cc2)n1 | –
1.7 µM | 1.8 µM | 3.5 µM | – | – | CCNc1nc(NCc2ccc(C(=O)N[C@H]3C[C@@H]3c3ccccc3)cc2)c2cc(C)ccc2n1 (relative stereo) | –
